Activity data for 19 compounds are collected here from ChEMBL document CHEMBL4610079, “Anti-inflammatory Flavanones and Flavones from Tephrosia linearis” (2020).

Structures are written as SMILES.

Common to all, as to format: functional
Assay [1] concerns PBMC. As to the kind of experiment: Antiinflammatory activity in LPS-induced human PBMC cells assessed as IL-6 release at 100 uM after 24 hrs by luminex based bead assay relative to control. The essentials: (§1)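 Pooled cryopreserved human PBMCs from three donors were thawed and resuspended in RPMI 1640 with 10% FBS, at 100 000 cells/well. Each test item was given at 100 μM from a 20 mM DMSO stock, with 0.5% final DMSO. It was co-incubated with 10 μg/mL LPS for 24 h at 37 °C and 5% CO2. Supernatant was read by MagPix cytokine bead array, expressed as % of LPS control, n = 1.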

The subject of assay [2] is PBMC. Briefly: Antiinflammatory activity in LPS-induced human PBMC cells assessed as IL-2 release at 100 uM after 24 hrs by luminex based bead assay relative to control. The essentials:
as §1

Assay [3] concerns PBMC. Briefly: Antiinflammatory activity in LPS-induced human PBMC cells assessed as GM-CSF release at 100 uM after 24 hrs by luminex based bead assay relative to control. An outline of the steps:
as §1

Assay [4] relates to PBMC. Briefly: Antiinflammatory activity in LPS-induced human PBMC cells assessed as TNFalpha release at 100 uM after 24 hrs by luminex based bead assay relative to control. An outline of the steps:
as §1

The test system of assay [5] is PBMC. Briefly: Antiinflammatory activity in LPS-induced human PBMC cells assessed as IL-1beta release at 100 uM after 24 hrs by luminex based bead assay relative to control. An outline of the steps:
as §1

For `COc1cc(-c2cc(=O)c3ccc(O)cc3o2)ccc1O`, the Activity with PBMC [1] was 100%; with PBMC [2], 57.64%; in the assay on PBMC [3], 92.58%; in the assay with PBMC [4], 3.64%; with PBMC [5], 109.22%.
On to `C=C(C)C(O)Cc1c(O)cc2oc(-c3ccc(O)cc3)cc(=O)c2c1O` (stereo not given), for which the Activity with PBMC [1] is on record as 238.54%; with PBMC [2], 57.64%; with PBMC [3], 38.92%; with PBMC [4], 5.2%; in the assay with PBMC [5] it was 103.28%.
Turning to `COc1cc2oc(-c3ccc(O)c(O)c3)c(O[C@@H]3O[C@@H](C)[C@H](O)[C@@H](O)[C@H]3O)c(=O)c2c(O)c1OC`, the Activity amounted to 24.94% with PBMC [1]; 17.72% in the assay on PBMC [2]; 48.79% in the assay with PBMC [3]; 3.83% in the assay with PBMC [4]; 148.44% in the assay on PBMC [5].
Take `COc1cc([C@@H]2CC(=O)c3cc(OC)c(O)cc3O2)ccc1O`: the Activity was 100% with PBMC [1]; 57.6% in the assay on PBMC [2]; 35.76% with PBMC [3]; 12.55% in the assay on PBMC [4]; 220.43% in the assay with PBMC [5].
The matching figures for `COc1c2c(c(/C=C\C(C)(C)O)c3oc(-c4ccccc4)cc(=O)c13)OC(C)(C)C=C2`: 0%, 57.6%, 8.63%, 0.17% and 1.18%.
Consider `C=C(C)/C=C/c1c2c(c(O)c3c(=O)cc(-c4ccccc4)oc13)C=CC(C)(C)O2`, for which the Activity came out at 622.32% in the assay with PBMC [1]; 17.72% with PBMC [2]; 78.39% in the assay on PBMC [3]; 1.89% in the assay with PBMC [4]; 169.84% in the assay on PBMC [5].
For `COc1cc2c(c(O)c1CC=C(C)C)C(=O)C[C@@H](c1ccc(O)cc1)O2`, the Activity in the assay on PBMC [1] is 19.57%; in the assay on PBMC [2], 57.64%; in the assay with PBMC [3], 46.89%; in the assay on PBMC [4], 6.38%; with PBMC [5], 102.34%.
`COc1cc(-c2cc(=O)c3cc(OC)c(O)cc3o2)ccc1O`: the Activity was found to be 43.11% in the assay on PBMC [1]; 17.72% with PBMC [2]; 17.39% with PBMC [3]; 4.03% in the assay on PBMC [4]; 170.51% with PBMC [5].
Take `CC(=O)OCC1(C)C=Cc2c(cc(O)c3c2O[C@H](c2ccccc2)CC3=O)O1` (stereo not given in full): the Activity in the assay with PBMC [1] is 43.39%; in the assay with PBMC [2], 17.72%; in the assay with PBMC [3], 40.97%; in the assay on PBMC [4], 2.66%; in the assay with PBMC [5] it was 157.09%.
In the same order, the values of `C=C(C)/C=C/c1c2c(c(OC)c3c(=O)cc(-c4ccccc4)oc13)C=CC(C)(C)O2` are 97.43%, 57.6%, 83.73%, 3.15% and 75.85%.
As for `COc1c2c(c(/C=C/C(C)(C)OC)c3oc(-c4ccccc4)cc(=O)c13)OC(C)(C)C=C2`, the Activity in the assay on PBMC [1] stood at 10.89%; in the assay with PBMC [2] it was 57.6%; in the assay with PBMC [3] it was 17.39%; in the assay with PBMC [4], 0.92%; with PBMC [5], 68.27%.
As to `COc1c(O)cc2oc(-c3ccc(O)c(O)c3)c(O[C@@H]3O[C@@H](C)[C@H](O)[C@@H](O)[C@H]3O)c(=O)c2c1O`, the Activity in the assay on PBMC [1] was found to be 0.64%; with PBMC [2], 57.6%; in the assay on PBMC [3], 8.63%; in the assay with PBMC [4], 0.54%; in the assay with PBMC [5] it was 4.81%.
With `CC(C)=CCc1c(O)cc2oc(-c3ccc(O)cc3)cc(=O)c2c1O`, the Activity was 24.72% in the assay with PBMC [1]; 17.72% in the assay with PBMC [2]; 48.79% with PBMC [3]; 5.01% in the assay on PBMC [4]; 40.83% in the assay with PBMC [5].
With `C=C(C)C(O)Cc1c(OC)cc2c(c1O)C(=O)C[C@@H](c1ccc(O)cc1)O2` (stereo not given in full), the Activity is reported as 25.79% in the assay with PBMC [1]; 17.72% with PBMC [2]; 32.47% in the assay on PBMC [3]; 4.03% in the assay with PBMC [4]; 53.77% with PBMC [5].
In the same order, the values of `O=c1cc(-c2ccc(O)cc2)oc2cc(O)cc(O)c12` [APIGENIN] are 48.33%, 57.6%, 32.47%, 4.22% and 105.17%.
Turning to `CC1(C)C=Cc2c(cc(O)c3c(=O)cc(-c4ccc(O)cc4)oc23)O1` [ATALANTOFLAVONE], the Activity is listed as 7.23% with PBMC [1]; 57.64% in the assay on PBMC [2]; 4.87% in the assay with PBMC [3]; 1.12% with PBMC [4]; 48.35% with PBMC [5].
In the same order, the values of `CC(C)Cc1ccc(C(C)C(=O)O)cc1` (stereo not given) [IBUPROFEN] are 46.46%, 80.33%, 47.76%, 12.23% and 199.29%.
Take `O=c1cc(-c2ccc(O)c(O)c2)oc2cc(O)cc(O)c12` [LUTEOLIN]: the Activity with PBMC [1] is reported as 0.04%; with PBMC [2], 57.6%; in the assay on PBMC [3], 8.63%; in the assay on PBMC [4], 0.17%; with PBMC [5], 0.67%.
On to `COc1cc(O)c2c(=O)cc(-c3ccc(O)c(OC)c3)oc2c1` [VELUTIN], for which the Activity amounted to 0.09% with PBMC [1]; 57.6% in the assay on PBMC [2]; 8.63% in the assay on PBMC [3]; 0.92% in the assay with PBMC [4]; 0.8% in the assay with PBMC [5].
